Screening results deposited in PubChem BioAssay by several laboratories.
CHT block = human CHT choline transport inhibition | AID 488975 | CHT-expressing cells, membrane potential dye, choline response; hits give low values | B-score at 10 µM | 310,000 compounds, 0.86% hits | Q9GZV3;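 active = B-score over 3 SD under the library average, and starting fluorescence ratio not unusually high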;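 also: choline stimulus applied at its EC90 after an EC20 pre-addition; B-score computed on integrated fluorescence ratio after choline addition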
procasp7 counter = counter-screen for procaspase-3 activators: activators of human procaspase-7 | P55210 | recombinant procaspase-7, Ac-DEVD-pNA absorbance 405 nm; D23A/D198A/D206A triple mutant, cannot self-cleave; scale: DMSO 0, 5 µM enzyme 100 | activation, % at 8.5 µM | 330,000 compounds, 0.093% hits | AID 463210;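 active = percent activation above the screen-wide mean plus 3 SD, cut at about 25% in these data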
Target sequence (P55210 whole entry D23A/D198A/D206A): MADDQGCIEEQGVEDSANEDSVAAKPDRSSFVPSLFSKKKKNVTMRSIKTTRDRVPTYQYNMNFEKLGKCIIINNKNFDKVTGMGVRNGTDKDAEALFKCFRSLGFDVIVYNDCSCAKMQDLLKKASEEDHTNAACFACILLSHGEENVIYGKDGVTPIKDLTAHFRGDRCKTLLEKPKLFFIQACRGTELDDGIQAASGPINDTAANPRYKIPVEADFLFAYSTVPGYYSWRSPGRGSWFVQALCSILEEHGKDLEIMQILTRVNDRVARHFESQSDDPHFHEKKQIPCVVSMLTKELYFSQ
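System: Uncleavable procaspase-7 mutant enzyme; Amount: 2 µM procaspase-7 mutant as dispensed; Schedule: 1 h compound preincubation, 2 h substrate cleavage, 25 °C; Measured by: 405 nm absorbance of p-nitroaniline; Evaluation: percent activation from buffer-corrected 0–120 min absorbance change; Control set: low DMSO alone, high DMSO plus 5 µM PC-7.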
proCasp3 act = activates human procaspase-3 | AID 463141 | recombinant procaspase-3 D3A, Ac-DEVD-pNA absorbance 405 nm | 330,000 compounds, 0.11% hits | activation, % at 8.5 µM;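 active = activation above the mean of all tested compounds plus 3 SD, cut at about 21% in these data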;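 also: 0% = DMSO alone and 100% = DMSO wells spiked with extra 5 µM PC-3 D3A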
Target sequence (P42574 whole entry D9A/D28A/D175A): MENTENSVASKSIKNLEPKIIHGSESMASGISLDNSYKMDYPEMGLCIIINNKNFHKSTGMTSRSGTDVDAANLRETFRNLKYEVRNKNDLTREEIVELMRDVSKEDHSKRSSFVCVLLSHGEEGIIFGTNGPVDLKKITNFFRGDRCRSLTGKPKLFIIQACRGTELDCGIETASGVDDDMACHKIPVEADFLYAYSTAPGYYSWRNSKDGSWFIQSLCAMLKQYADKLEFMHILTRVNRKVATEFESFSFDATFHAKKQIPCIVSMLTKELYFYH
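Evaluation: percent activation relative to control range; Material: Procaspase-3 D3A mutant, all three cleavage aspartates alanine; Compound: single dose, 8.5 µM nominal compound, 0.8% DMSO; Replication: one well per compound; Signal: absorbance at 405 nm, 0 and 120 min; Schedule: 1 h preincubation plus 2 h reaction at 25 °C.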
CHT allo act = allosteric activators of human choline transporter CHT | B-score at 10 µM | 310,000 compounds, 0.49% hits | AID 488977 | CHT-expressing cells, membrane potential dye, choline EC20; hits give high values; LV-AA mutant CHT in HEK293 cells;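 active = initial fluorescence not abnormally high and integrated response B-score, plate-corrected, over 3 SD above library mean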
CHT inh conf = confirmation of human choline transporter CHT inhibitors; shares compounds with CHT block; CHT-expressing cells, choline membrane potential dye; LV-to-AA substituted CHT, HEK293 cells; CHT activity remaining % of control (hits give low values), % at 10 µM; 2,400 compounds, 70% hits; AID 493221;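 active = choline transporter activity left, mean of duplicates at 10 µM, below buffer-only control mean minus 3 SD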;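 also: depolarization triggered by choline at its EC90 following an EC20 pre-addition; 0% = hemicholinium-3 full block and 100% = buffer-only control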
HEK293 CHT ctr = CHT inhibitor counter-screen hit in parental HEK293 cells; shares compounds with CHT block; membrane potential dye, choline response; active = decrease or increase beyond buffer ±3SD; membrane potential ratio readout (active if shifted either direction beyond buffer ±3SD; no single direction) at 10 µM; 2,400 compounds, 4% hits; AID 493222;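 also: parental cells lack the transporter so any hit is non-specific; ratio is peak minus trough fluorescence over baseline after EC90 choline challenge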
Starred values were filed as active, the others as inactive; i = inactive; nt = no result given. A selection: hits, their analogues and other compounds. The true share with any hit is near 1.3%.

SMILES	CHT block	procasp7 counter	proCasp3 act	CHT allo act	CHT inh conf	HEK293 CHT ctr
O=C(NNC(=S)Nc1ccc(F)cc1)C1CC1c1ccc(Cl)cc1 (stereo unspecified)	-9.8*	6	0	i	14%*	i
COC(=O)C1=C(N)Oc2cc(C)n(CCc3ccccc3)c(=O)c2C1c1cccnc1 (stereo unspecified)	-5.2*	-5	1	i	69%*	i
O=C1c2ccccc2C(=O)N1CSc1nnc2c3ccccc3n(CCc3ccccc3)c2n1	i	5	0	i	nt	nt
CCO[C@H]1OC(C(=O)NCc2nc3ccccc3[nH]2)=C[C@@H](c2ccccc2)[C@@H]1CCCO	i	-2	2	i	nt	nt
CCOc1cc(Br)ccc1S(=O)(=O)NCc1ccccc1	-6.3*	-2	-4	i	i	i
CCC1CCCCN1CCCNC(=O)CN1C(=O)CSc2ccc(S(=O)(=O)N3CCOCC3)cc21 (stereo unspecified)	i	7	-1	i	nt	nt
CCc1ccccc1NC(=O)c1ccc(CN2CCC(Cc3ccccc3)CC2)cc1	-9.6*	1	2	i	48%*	i
Cc1ccc(S(=O)(=O)NCCC(=O)N2CCC(Cc3ccccc3)CC2)cc1	i	7	3	i	i	i
CN1c2ccccc2C(O)=C(C(=S)Nc2ccc(F)c(Cl)c2)S1(=O)=O	-6.4*	-8	-12	i	48%*	i
CCc1c(C)[nH]c2ccccc2c1=O	-5.2*	-7	-6	i	63%*	i
O=C(c1ccc(Cl)c(S(=O)(=O)N2CCCC2)c1)N1CCN(c2ccccc2)CC1	-6*	3	-6	i	42%*	i
COc1cccc(CN2CCNC(=O)C2CC(=O)NCCn2nc(C)cc2C)c1OC (stereo unspecified)	i	6	8	i	nt	nt
CC(=O)N1CCN=C1SCc1cccc(C)c1	i	5	10	i	nt	nt
Nc1cc(-c2ccccc2)nn1Cc1ccccc1	i	-5	0	i	nt	nt
Cc1ccc(C(=O)C[n+]2cc(Br)cc(Br)c2)cc1	-13*	-7	-3	i	21%*	i
COc1ccccc1-n1c(-c2ccc(Cl)cc2)c[nH]c1=S	i	-27	-9	i	nt	nt
Cc1ccc(CNC(=O)N[C@@H](Cc2ccccc2)C(=O)O)cc1	-16*	4	4	i	60%*	i
N#Cc1cccc(NC(=S)Nc2ccccc2)c1	i	10	-3	i	nt	nt
COc1ccc(C)cc1NS(=O)(=O)c1ccc2c(c1)CCN2C(C)=O	i	8	-2	i	nt	nt
CCC(C(=O)Nc1ccc(OC)c(Cl)c1)c1ccccc1 (stereo unspecified)	-6.6*	4	8	i	i	i
CCN(CC)CCn1c(=N)n(CC(O)c2ccco2)c2ccccc21 (stereo unspecified)	i	1	-4	i	nt	nt
O=C(NCCc1csc(-c2ccc(Cl)cc2)n1)c1ccco1	i	-3	0	i	nt	nt
COc1ccc(C(CNC(=O)c2cc(S(=O)(=O)NCc3ccccc3)ccc2C)N2CCOCC2)cc1 (stereo unspecified)	-10*	4	-9	i	19%*	i
COc1cc(CNC(C)C23CC4CC(CC(C4)C2)C3)ccc1OCC(=O)NC(C)(C)C (stereo unspecified)	i	9	6	i	nt	nt
O=C(Nc1nnc(C2CC2)s1)C1COc2ccccc2O1 (stereo unspecified)	i	13	7	i	nt	nt
SMILES	CHT block	procasp7 counter	proCasp3 act	CHT allo act	CHT inh conf	HEK293 CHT ctr
CCC(C)C1Nc2ccc(C(=O)NCCc3ccc(OC)c(OC)c3)cc2NC1=O (stereo unspecified)	i	3	5	i	nt	nt
CCOC(=O)c1cnc2c(C(F)(F)F)cccc2c1N1CCOCC1	-5.8*	4	-3	i	52%*	i
CCOc1cc(/C=C2\N=C(SC)SC2=O)cc([N+](=O)[O-])c1OC(C)=O	-5.2*	-25	-12	i	65%*	i
Cc1cccc(N2CCN(C(=O)C3CCN(c4ncnc5c4nc4n5CCCCC4)CC3)CC2)c1C	i	5	7	i	nt	nt
O=C(Nc1cc(F)ccc1F)C1CCCN(c2ncnc3c2nc2n3CCCCC2)C1 (stereo unspecified)	-6*	11	4	i	46%*	i
COc1ccc(N2CCN(S(=O)(=O)c3cn(C)c(=O)n(C)c3=O)CC2)cc1	-5.3*	14	4	i	i	i
Cn1c(=O)c(C#N)c(-c2ccc(F)cc2)c2cc(C(=O)c3cc(Cl)cc(Cl)c3O)cnc21	-8.2*	2	4	i	53%*	i
COc1ccc(Nc2c3c(nc4ccccc24)CCC3)cc1	i	-12	8	i	nt	nt
CN(C)S(=O)(=O)c1ccc(C(=O)Nc2ccccc2C(=O)NCCCN2CCOCC2)cc1	nt	-1	-5	nt	nt	nt
CCc1ccc(N(C(=O)c2csnn2)C(C(=O)NC(C)(C)CC)c2cccnc2)cc1 (stereo unspecified)	-5.1*	-1	-2	i	i	i
Cc1ccc(NC(=O)C2CCN(S(=O)(=O)c3ccc4c(c3)CCCC(=O)N4)CC2)cc1N(C)C	i	-3	-3	i	nt	nt
c1ccc(CCc2nn3c(Cc4ccccc4)nnc3s2)cc1	-5.4*	-17	-6	i	56%*	i
CC(/C=N/NC(=O)c1cc(-c2ccncc2)nc2ccccc12)=C\c1ccco1	-7.5*	2	-5	i	40%*	i
COc1cc(C2CC(=O)Oc3c(C(CCN4CCCC(C)C4)c4ccc(N(C)C)cc4)c(OC)cc(OC)c32)cc(OC)c1OC (stereo unspecified)	i	5	-1	i	nt	nt
Cc1ccc[n+](CC(=O)c2ccc(-c3ccccc3)cc2)c1	-11*	-2	7	i	i	i
CC(=O)c1ccc(N(C(=O)c2csnn2)C(C(=O)NC2CCCC2)c2ccccc2)cc1 (stereo unspecified)	i	-1	-3	i	nt	nt
CCOC(=O)N1CCN(C(=O)CCCn2c(=S)[nH]c3ccc(Br)cc3c2=O)CC1	-5.3*	2	0	i	55%*	i
COc1ccc(OC)c(S(=O)(=O)NC2CC(=O)N(c3cccc(F)c3)C2)c1 (stereo unspecified)	i	14	-8	i	nt	nt
Cc1ccc(SC[C@H](Cc2ccccc2)N2CCN(CC(C)C)CCC2=O)cc1	nt	-3	-3	nt	nt	nt
Cc1ccc[n+](CC(=O)Nc2cc(C(F)(F)F)ccc2N2CCOCC2)c1	-8*	0	-6	i	25%*	i
Cc1ccc(OCC(=O)NNC(=S)NC(=O)C(C)(C)C)c(Br)c1	-10*	-7	1	i	55%*	i
